Experiments:
[1] = target: T1, Proteasome subunit beta type-6 (Homo sapiens, UniProt P28072); assay: Inhibition of 20S constitutive proteasome beta 1 caspase-like activity in human Raji cell lysates after 1 hr by competitive ABPP assay; format: subcellular, Lysate
T1 sequence (P28072 whole entry): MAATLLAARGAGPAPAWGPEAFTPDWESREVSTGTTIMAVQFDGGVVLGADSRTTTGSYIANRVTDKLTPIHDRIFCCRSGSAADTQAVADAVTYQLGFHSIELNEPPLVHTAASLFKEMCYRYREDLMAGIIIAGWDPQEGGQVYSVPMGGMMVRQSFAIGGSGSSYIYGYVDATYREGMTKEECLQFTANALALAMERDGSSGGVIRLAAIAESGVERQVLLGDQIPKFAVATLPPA
In short: (§1)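 Raji cells were sonicated in 3 volumes of Tris pH 7.5 lysis buffer containing DTT, MgCl₂, sucrose, 2 mM ATP and 0.05% digitonin. Lysate (5 μg protein, in buffer with 2 mM ATP and glycerol) was preincubated with inhibitor for 1 h at 37 °C, then with a cocktail of three fluorescent ABPs for 1 h. In-gel fluorescence densitometry was normalized to mock. IC50 came from the mean of three experiments.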

[2] = target: T2, Proteasome subunit beta type-9 (Homo sapiens, UniProt P28065); assay: Inhibition of 20S immunoproteasome beta 1 in human Raji cell lysates after 1 hr by competitive ABPP assay; format: subcellular, Lysate
T2 sequence (P28065 whole entry): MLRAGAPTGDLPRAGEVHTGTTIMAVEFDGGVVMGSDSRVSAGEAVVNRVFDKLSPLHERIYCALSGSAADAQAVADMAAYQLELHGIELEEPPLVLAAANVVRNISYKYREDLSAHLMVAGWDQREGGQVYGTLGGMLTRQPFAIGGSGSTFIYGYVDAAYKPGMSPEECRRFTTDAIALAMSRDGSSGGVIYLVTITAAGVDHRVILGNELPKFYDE
In short: as §1, with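 “h. […]” for “h.”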

[3] = target: T3, Proteasome Macropain subunit MB1 (Homo sapiens, UniProt P28074); assay: Inhibition of 20S constitutive proteasome beta 5 chymotrypsin-like activity in human Raji cell lysates after 1 hr by competitive ABPP assay; format: subcellular, Lysate
T3 sequence (P28074 whole entry): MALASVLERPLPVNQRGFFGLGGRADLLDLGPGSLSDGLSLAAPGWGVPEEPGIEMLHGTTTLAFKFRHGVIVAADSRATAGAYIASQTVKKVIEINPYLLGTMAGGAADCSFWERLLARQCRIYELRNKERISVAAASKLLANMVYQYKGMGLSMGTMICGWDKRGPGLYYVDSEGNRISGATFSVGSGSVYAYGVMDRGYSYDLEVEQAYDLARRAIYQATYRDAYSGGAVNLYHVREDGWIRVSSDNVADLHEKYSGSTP

Homo sapiens = species on record: Homo sapiens; assay: Selectivity ratio of IC50 for 20S immunoproteasome beta 2 (unknown origin) to IC50 for 20S constitutive proteasome beta 2 trypsin-like activity (unknown origin)
[4] = target: T4, Proteasome subunit beta type-10 (Homo sapiens, UniProt P40306); assay: Inhibition of 20S immunoproteasome beta 2 (unknown origin) by cell based ABPP assay
T4 sequence (P40306 whole entry): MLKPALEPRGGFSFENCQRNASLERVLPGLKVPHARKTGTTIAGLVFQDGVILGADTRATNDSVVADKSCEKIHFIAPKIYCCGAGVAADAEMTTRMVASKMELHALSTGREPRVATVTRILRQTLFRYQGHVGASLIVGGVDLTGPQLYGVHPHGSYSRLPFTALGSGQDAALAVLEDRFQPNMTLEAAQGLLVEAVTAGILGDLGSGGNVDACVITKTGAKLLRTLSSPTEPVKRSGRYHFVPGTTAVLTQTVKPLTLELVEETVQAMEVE
In short: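 Living RPMI-8226 cells, (5–8) ×10^5 cells/mL, exposed to inhibitor 1 h at 37 °C, washed, lysed in digitonin buffer 1 h on ice; residual activity labelled with cocktail ABPs, SDS-PAGE in-gel fluorescence, bands divided by mock, Coomassie staining to correct loading. IC50 from mean of three independent experiments.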

[5] = target: T5, Proteasome subunit beta type-8 (Homo sapiens, UniProt P28062); assay: Inhibition of 20S immunoproteasome beta 5 in human Raji cell lysates after 1 hr by competitive ABPP assay; format: subcellular, Lysate
T5 sequence (P28062 whole entry): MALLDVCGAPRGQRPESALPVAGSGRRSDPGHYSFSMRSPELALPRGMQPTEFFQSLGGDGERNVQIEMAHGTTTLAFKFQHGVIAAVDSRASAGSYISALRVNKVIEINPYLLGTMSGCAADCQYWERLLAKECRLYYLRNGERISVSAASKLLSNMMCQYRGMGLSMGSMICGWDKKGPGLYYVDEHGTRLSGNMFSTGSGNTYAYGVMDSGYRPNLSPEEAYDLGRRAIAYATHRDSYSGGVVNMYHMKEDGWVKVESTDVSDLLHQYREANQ

SMILES | IC50 [1] [µM] | IC50 [2] [µM] | IC50 [3] [µM] | Ratio IC50 (Homo sapiens) | IC50 [4] [µM] | IC50 [5] [µM]
COc1ccc(C[C@H](NC(=O)[C@H](C)NC(=O)CN2CCOCC2)C(=O)N[C@@H](CCC2CCCCC2)C(=O)[C@@]2(C)CO2)cc1 | > 100 | > 100 | 5 |  |  | 
CC(C)C[C@H](NC(=O)c1cc(Cl)ccc1Cl)C(=O)N[C@@H](CC(C)C)C(=O)N[C@H](/C=C/S(C)(=O)=O)Cc1ccc(CN)cc1 |  |  |  | 5 | 0.35 | 
Cc1ncc(C(=O)N[C@@H](CC(C)C)C(=O)N[C@@H](CC2CCC(C)CC2)C(=O)N[C@H](/C=C/S(C)(=O)=O)Cc2ccc(CN)cc2)s1 (stereo partly drawn) |  |  |  | 7 | 0.2 | 
Cc1ncc(C(=O)N[C@@H](CC(C)C)C(=O)N[C@@H](CC2CCC(C3CCCCC3)CC2)C(=O)N[C@H](/C=C/S(C)(=O)=O)Cc2ccc(CN)cc2)s1 (stereo partly drawn) |  |  |  | 3 | 0.045 | 
CC(C)C[C@H](NC(=O)c1ccc(-c2ccccc2)nc1)C(=O)N[C@@H](CC(C)C)C(=O)N[C@H](/C=C/S(C)(=O)=O)Cc1ccc(CN)cc1 |  |  |  | 0.8 | 0.023 | 
COc1ccc(C[C@H](NC(=O)[C@H](C)NC(=O)CN2CCOCC2)C(=O)N[C@@H](C[C@@H]2CCCC3CCCCC32)C(=O)[C@@]2(C)CO2)cc1 (stereo partly drawn) | > 100 | > 100 | > 100 |  |  | > 100
Cc1ncc(C(=O)N[C@@H](CC2CCC(C3CCCCC3)CC2)C(=O)N[C@@H](CC(C)C)C(=O)N[C@H](/C=C/S(C)(=O)=O)Cc2ccc(CN)cc2)s1 (stereo partly drawn) |  |  |  | > 3 | > 10 | 
CC1CCC(C[C@H](NC(=O)[C@@H](NC(=O)[C@H](Cc2ccc(CN)cc2)NC(=O)[C@H](Cc2ccccc2)N=[N+]=[N-])C(C)C)C(=O)[C@@]2(C)CO2)CC1 (stereo partly drawn) |  |  |  | 1 |  | 
COc1ccc(C[C@H](NC(=O)[C@H](C)NC(=O)CN2CCOCC2)C(=O)N[C@@H](C[C@@H]2CCC[C@H]3CCCC[C@H]32)C(=O)[C@@]2(C)CO2)cc1 | 53 | > 100 | > 100 |  |  | 28.4
COc1ccc(C[C@H](NC(=O)[C@H](C)NC(=O)CN2CCOCC2)C(=O)N[C@@H](C[C@H]2CCC[C@@H]3CCCC[C@@H]32)C(=O)[C@@]2(C)CO2)cc1 | > 100 | > 100 | > 100 |  |  | > 100
CC(C)C[C@H](NC(=O)[C@H](Cc1ccccc1)N=[N+]=[N-])C(=O)N[C@@H](CC(C)(C)F)C(=O)N[C@H](/C=C/S(C)(=O)=O)Cc1ccc(CN)cc1 |  |  |  | 3 | 0.047 | 
CC(C)C[C@H](NC(=O)c1cnccn1)C(=O)N[C@@H](C)C(=O)N[C@H](/C=C/S(C)(=O)=O)Cc1ccc(CN)cc1 |  |  |  | 6 | 1.35 | 
CC(C)C[C@H](NC(=O)CN1CCOCC1)C(=O)N[C@@H](CC(C)C)C(=O)N[C@H](/C=C/S(C)(=O)=O)Cc1ccc(CN)cc1 |  |  |  | 1 | 0.047 | 
Cc1ncc(C(=O)N[C@@H](CC(C)C)C(=O)N[C@@H](CC2CCCCC2)C(=O)N[C@H](/C=C/S(C)(=O)=O)Cc2ccc(CN)cc2)s1 |  |  |  | 7 | 0.26 | 
COC1CCC(C[C@H](NC(=O)[C@H](CC(C)C)NC(=O)c2cnc(C)s2)C(=O)N[C@H](/C=C/S(C)(=O)=O)Cc2ccc(CN)cc2)CC1 (stereo partly drawn) |  |  |  | 8 | 0.36 | 
Cc1ncc(C(=O)N[C@@H](CC2CCCC3CCCCC32)C(=O)N[C@@H](CC(C)C)C(=O)N[C@H](/C=C/S(C)(=O)=O)Cc2ccc(CN)cc2)s1 (stereo partly drawn) |  |  |  | 21 | 48 | 

From ChEMBL document CHEMBL4368918, “Structure-Based Design of Inhibitors Selective for Human Proteasome β2c or β2i Subunits” (J Med Chem, 2019)
